Data from ChEMBL document CHEMBL1127600, “Mercaptoacyl amino acid inhibitors of atriopeptidase. 1. Structure-activity relationship studies of methionine and S-alkylcysteine derivatives” (J Med Chem, 1994).

Columns and labels:
[1] = target: T1, Angiotensin-converting enzyme (Oryctolagus cuniculus, UniProt P12822); assay: Tested in vitro for its inhibitory activity against angiotensin converting enzyme
T1 sequence (P12822 whole entry): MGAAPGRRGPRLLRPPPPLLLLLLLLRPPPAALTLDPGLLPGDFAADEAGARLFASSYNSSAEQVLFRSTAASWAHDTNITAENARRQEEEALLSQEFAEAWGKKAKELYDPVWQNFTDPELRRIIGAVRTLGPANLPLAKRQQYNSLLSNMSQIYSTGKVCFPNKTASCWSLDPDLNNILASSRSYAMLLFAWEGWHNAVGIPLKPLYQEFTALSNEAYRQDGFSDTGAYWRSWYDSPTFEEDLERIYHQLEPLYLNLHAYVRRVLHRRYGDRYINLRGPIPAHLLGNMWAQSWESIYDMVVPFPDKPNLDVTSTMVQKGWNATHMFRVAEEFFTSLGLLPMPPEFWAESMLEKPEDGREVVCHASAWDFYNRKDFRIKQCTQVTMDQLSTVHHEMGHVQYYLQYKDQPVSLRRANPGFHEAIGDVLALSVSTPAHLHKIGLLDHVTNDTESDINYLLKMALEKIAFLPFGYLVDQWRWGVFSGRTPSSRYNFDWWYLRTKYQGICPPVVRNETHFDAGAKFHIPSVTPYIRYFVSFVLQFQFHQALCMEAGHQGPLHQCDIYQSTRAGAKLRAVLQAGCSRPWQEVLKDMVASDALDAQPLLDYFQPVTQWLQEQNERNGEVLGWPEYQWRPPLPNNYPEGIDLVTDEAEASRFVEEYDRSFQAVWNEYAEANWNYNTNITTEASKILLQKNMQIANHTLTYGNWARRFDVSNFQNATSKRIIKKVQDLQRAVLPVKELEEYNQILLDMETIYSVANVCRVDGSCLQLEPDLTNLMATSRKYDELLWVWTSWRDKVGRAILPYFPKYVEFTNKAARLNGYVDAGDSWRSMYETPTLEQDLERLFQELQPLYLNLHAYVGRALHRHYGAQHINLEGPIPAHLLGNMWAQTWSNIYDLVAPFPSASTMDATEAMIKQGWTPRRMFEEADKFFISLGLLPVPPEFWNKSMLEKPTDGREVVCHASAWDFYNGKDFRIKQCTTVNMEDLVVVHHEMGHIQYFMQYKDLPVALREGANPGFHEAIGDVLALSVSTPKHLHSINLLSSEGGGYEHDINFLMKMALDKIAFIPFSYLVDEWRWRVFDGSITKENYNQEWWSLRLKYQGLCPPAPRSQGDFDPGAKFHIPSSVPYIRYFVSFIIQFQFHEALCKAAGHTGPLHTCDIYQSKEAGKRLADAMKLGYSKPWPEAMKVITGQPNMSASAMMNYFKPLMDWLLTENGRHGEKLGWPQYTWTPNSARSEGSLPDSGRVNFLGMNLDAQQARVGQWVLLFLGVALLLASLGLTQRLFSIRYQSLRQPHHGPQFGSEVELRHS

Neprilysin = target: T2, Neprilysin (Oryctolagus cuniculus, UniProt P08049); assay: In vitro inhibitory activity against neutral endopeptidase (NEP)
T2 sequence (P08049 whole entry): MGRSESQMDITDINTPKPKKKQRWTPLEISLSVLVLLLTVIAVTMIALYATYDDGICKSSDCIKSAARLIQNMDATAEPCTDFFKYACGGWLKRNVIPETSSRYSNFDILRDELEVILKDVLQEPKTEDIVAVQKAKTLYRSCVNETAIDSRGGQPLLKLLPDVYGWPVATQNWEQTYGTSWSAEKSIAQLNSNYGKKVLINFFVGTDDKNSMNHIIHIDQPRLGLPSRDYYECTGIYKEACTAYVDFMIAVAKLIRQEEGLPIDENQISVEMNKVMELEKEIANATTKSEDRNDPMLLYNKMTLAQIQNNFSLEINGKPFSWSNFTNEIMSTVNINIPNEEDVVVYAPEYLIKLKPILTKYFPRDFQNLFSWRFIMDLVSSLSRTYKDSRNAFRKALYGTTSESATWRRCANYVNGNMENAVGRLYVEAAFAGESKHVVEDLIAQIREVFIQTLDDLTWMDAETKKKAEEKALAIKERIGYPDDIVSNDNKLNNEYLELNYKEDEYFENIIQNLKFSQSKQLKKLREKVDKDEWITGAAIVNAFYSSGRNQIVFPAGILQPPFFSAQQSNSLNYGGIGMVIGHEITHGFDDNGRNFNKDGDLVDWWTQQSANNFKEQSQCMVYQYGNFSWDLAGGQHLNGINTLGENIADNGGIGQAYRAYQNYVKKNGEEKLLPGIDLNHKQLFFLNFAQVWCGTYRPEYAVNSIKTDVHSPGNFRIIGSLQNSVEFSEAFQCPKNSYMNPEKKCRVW
Method in brief: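 Purified rabbit kidney NEP (EC 24.11) was the enzyme source, with [³H]Leu-enkephalin as the substrate.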

Rattus norvegicus [2] = assay: In vivo potentiation of ANF induced hypotension in rat, following subcutaneous dose of 30 mg/kg; assay type: functional
Method in brief: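 Conscious male SHR (270–300 g) had caudal artery and jugular vein cannulae placed under ether. After at least 90 min of stabilization, ANF 103-125 or 99-126 was given as an iv bolus at a submaximal dose. 60–90 min later, drug or vehicle (0.2% aqueous methylcellulose with 20% Tris-HCl) was given sc. ANF was repeated 15 min after dosing, and the response was compared with vehicle controls. Values are means of four or more animals.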

Rattus norvegicus [3] = assay: Tested for in vivo Antihypertensive activity in DOCA rat by giving peroral dose of 30 mg/kg; assay type: functional; details: route oral
Method in brief: (§1)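 Male Sprague-Dawley rats (100–150 g) had DOCA-Na hypertension induced and were used 17–21 days later if mean BP was >150 mmHg. Rats were not fasted. Mean BP was recorded after 90-min equilibration. Dosing was sc in TRIS buffer (2 mL/kg) or po in 0.4% aqueous methylcellulose (4 mL/kg). The maximum BP fall over 4 h versus vehicle controls was taken, averaged over four or more animals.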

Rattus norvegicus [4] = assay: Tested for in vivo Antihypertensive activity in DOCA rat by giving peroral dose of 10 mg/kg; assay type: functional; details: route oral; method in brief: as §1
Rattus norvegicus [5] = assay: Tested for in vivo Antihypertensive activity in DOCA rat by giving subcutaneous dose of 30 mg/kg; assay type: functional; method in brief: as §1

Row | IC50 [1] [nM] | IC50 (Neprilysin) [nM] | Structure (SMILES) | Delta blood pressure (Rattus norvegicus [2]) [mmHg] | Delta blood pressure (Rattus norvegicus [3]) [mmHg] | Delta blood pressure (Rattus norvegicus [4]) [mmHg] | Delta blood pressure (Rattus norvegicus [5]) [mmHg] | Delta blood pressure (Rattus norvegicus [2]; 30 mg/kg) [mmHg]
1 | > 1000 | 290 | Cc1ccc(CSC[C@@H](NC(=O)[C@H](CS)Cc2ccc(-c3ccccc3)cc2)C(=O)O)cc1 | 0 |  |  |  | 
2 | 180 | 180 | Cc1ccc(CSC[C@@H](NC(=O)[C@@H](CS)Cc2ccc(-c3ccccc3)cc2)C(=O)O)cc1 | 0 | 19 |  |  | 
3 | 460 | > 300 | Cc1ccc(CSC[C@@H](NC(=O)[C@@H](CS)Cc2ccc3ccccc3c2)C(=O)O)cc1 | 0 |  |  |  | 
4 | 35 | 6.5 | CSCC[C@@H](NC(=O)[C@@H](CS)Cc1ccccc1)C(=O)O | 23 |  | 31 |  | 
5 |  |  | CSCC[C@@H](NC(=O)[C@H](CSC(C)=O)Cc1ccccc1)C(N)=O | 27 |  |  |  | 
6 |  |  | CSCC[C@@H](NC(=O)C(CSC(C)=O)Cc1ccccc1)C(=O)NCCO (stereo partly drawn) | 25 |  | 24 |  | 
7 | 170 | 49 | CC(C)(C)SC[C@@H](NC(=O)[C@@H](CS)Cc1ccccc1)C(=O)O | 25 | 17 |  |  | 
8 | 77 | 1.5 | CSC[C@@H](NC(=O)[C@@H](CS)Cc1ccccc1)C(=O)O | 30 | 0 |  |  | 
9 |  | > 300 | Cc1ccc(CSC[C@@H](NC(=O)[C@@H](CS)Cc2ccccc2)C(N)=O)cc1 | 0 |  |  |  | 
10 |  |  | CC(=O)SC[C@@H](Cc1ccccc1)C(=O)N[C@H](CSCc1ccc(C)cc1)C(N)=O | 12 |  | 29 |  | 
11 | > 1000 | 541 | Cc1ccc(CSC[C@@H](NC(=O)[C@H](CS)Cc2ccccc2)C(=O)O)cc1C | 0 |  |  |  | 
12 |  |  | Cc1ccc(CSC[C@@H](NC(=O)[C@H](CS)Cc2ccc3ccccc3c2)C(=O)O)cc1 | 0 |  |  |  | 
13 | 95 | 2 | COc1ccc(CSC[C@@H](NC(=O)[C@@H](CS)Cc2ccccc2)C(=O)O)cc1 |  | 28 |  |  | 
14 | > 1000 | 76 | CSCC[C@@H](NC(=O)[C@@H](CS)Cc1ccccc1)C(N)=O | 26 |  |  |  | 
15 |  | > 300 | CSCC[C@@H](NC(=O)C(CSC(C)=O)Cc1ccccc1)C(=O)N1CCOCC1 (stereo partly drawn) | 24 |  | 20 |  | 
16 | > 1000 | 2.5 | CCCC(CS)C(=O)N[C@H](CCSC)C(=O)O (stereo partly drawn) |  |  |  |  | 
17 | 150 | 60 | CSCC[C@@H](NC(=O)[C@@H](CS)CCc1ccccc1)C(=O)O |  |  | 18 |  | 
18 |  | > 300 | CCOC(=O)CNC(=O)[C@@H](CCSC)NC(=O)C(CSC(C)=O)Cc1ccccc1 (stereo partly drawn) |  |  | 0 |  | 
19 | > 1000 | 147 | O=C(N[C@H](CSCc1ccccc1)C(=O)O)[C@H](CS)Cc1ccc(Cl)cc1 | 0 |  |  |  | 
20 | > 1000 | 31 | CCSCC[C@@H](NC(=O)[C@H](CS)Cc1ccccc1)C(=O)O | 30 | 0 |  |  | 

Row | IC50 [1] [nM] | IC50 (Neprilysin) [nM] | Structure (SMILES) | Delta blood pressure (Rattus norvegicus [2]) [mmHg] | Delta blood pressure (Rattus norvegicus [3]) [mmHg] | Delta blood pressure (Rattus norvegicus [4]) [mmHg] | Delta blood pressure (Rattus norvegicus [5]) [mmHg] | Delta blood pressure (Rattus norvegicus [2]; 30 mg/kg) [mmHg]
21 |  |  | CSCC[C@@H](NC(=O)[C@@H](CSC(C)=O)Cc1ccccc1)C(=O)O |  |  |  | 48 | 
22 | 80 | 110 | O=C(N[C@H](CSCCc1ccccc1)C(=O)O)[C@@H](CS)Cc1ccccc1 | 37 | 0 |  |  | 
23 | 700 | 3.5 | CSCC[C@@H](NC(=O)C1(CS)CCCC1)C(=O)O |  |  |  | 24 | 
24 | > 1000 | 3.5 | CSCC[C@@H](NC(=O)[C@H](CS)Cc1ccccc1)C(=O)O | 50 |  | 30 |  | 
25 | 44 | 3 | O=C(N[C@H](CSCc1ccccc1)C(=O)O)[C@@H](CS)Cc1ccc(Cl)cc1 | 19 | 20 |  |  | 
26 |  |  | CSCC[C@@H](NC(=O)[C@@H](CSC(=O)c1ccccc1)Cc1ccccc1)C(N)=O |  |  |  | 0 | 
27 | > 1000 | 94 | CSCC[C@@H](NC(=O)[C@H](CS)Cc1ccccc1)C(N)=O |  |  |  |  | 
28 |  |  | COC(=O)[C@@H](CCSC)NC(=O)[C@H](CSC(C)=O)Cc1ccccc1 | 45 |  | 14 |  | 
29 | 640 | 231 | CC(C)(C)SC[C@@H](NC(=O)[C@H](CS)Cc1ccccc1)C(=O)O | 0 |  |  |  | 
30 | 45 | 6.5 | CCSC[C@@H](NC(=O)C(CS)Cc1ccccc1)C(=O)O (stereo partly drawn) | 25 |  |  |  | 
31 | 215 | 5 | CCSCC[C@@H](NC(=O)[C@@H](CS)Cc1ccccc1)C(=O)O | 20 |  |  |  | 
32 | 90 | 39 | Cc1ccc(CSC[C@@H](NC(=O)[C@H](CS)Cc2cccc3ccccc23)C(=O)O)cc1 | 0 |  |  |  | 
33 | > 1000 | 274 | O=C(N[C@H](CSC(c1ccccc1)(c1ccccc1)c1ccccc1)C(=O)O)C(CS)Cc1ccccc1 (stereo partly drawn) | 0 |  |  |  | 
34 |  |  | CCOC(=O)[C@@H](CCSC)NC(=O)C1(CSC(C)=O)CCCC1 |  |  | 27 |  | 
35 | > 1000 | 133 | O=C(N[C@H](CSCCc1ccccc1)C(=O)O)[C@H](CS)Cc1ccccc1 | 23 | 38 |  |  | 
36 |  |  | CSCC[C@@H](NC(=O)C(CSC(C)=O)Cc1ccccc1)C(=O)N1CCCC1 (stereo partly drawn) | 29 |  | 24 |  | 
37 | 115 | 19 | O=C(N[C@@H](CSCc1ccccc1)C(=O)O)[C@@H](CS)Cc1ccccc1 | 11 |  |  |  | 
38 | 1000 | > 300 | CCCC(CS)C(=O)N[C@H](CSCC)C(=O)O (stereo partly drawn) |  |  |  |  | 
39 | 1250 | 14 | O=C(N[C@H](CSCc1ccccc1)C(=O)O)C(CS)Cc1ccccc1 (single isomer, unassigned) |  | 18 |  |  | 19
